Activity calls are given as the source filed them. The calls are words filed in the database; no cut-off is given here.
Columns and labels:
[1] = system: HeLa; test: Antiproliferative activity against human HeLa cells after 72 hrs by MTT assay; format: functional, cell-based
In short: (§1)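 HeLa and SMMC-7721 cells in log phase were seeded at 4000-6000 cells/well. After 24 h, quadruplicate wells were treated with a series of concentrations for 72 h. DMSO stocks were 5 mmol/L, with final DMSO below 0.1%. MTT (10 mg/mL in PBS) was added for 4 h, medium replaced with DMSO, and OD read at 490 nm. IC50 came from at least five concentrations; mean and SD of at least three independent experiments.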

[2] = system: K562; test: Antiproliferative activity against human K562 cells after 72 hrs by MTT assay; format: functional, cell-based; conditions: K562, 72 h
In short: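 K562 cells were grown in RPMI 1640 with 10% FBS at 37 °C in 5% CO2, then seeded at 4000-6000 cells/well. Quadruplicate wells were exposed to drug for 72 h, with final DMSO below 0.1%. After 4 h with MTT, solubilizer (10% SDS, 5% isobutyl alcohol, 0.01 M HCl) was added for 12 h, then OD read at 490 nm. IC50 came from at least five concentrations; mean and SD of at least three experiments.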

[3] = system: SMMC-7721; test: Antiproliferative activity against human SMMC7721 cells after 72 hrs by MTT assay; format: functional, cell-based; conditions: SMMC-7721, 72 h; in short: as §1
[4] = target: Tubulin (Homo sapiens) (UniProt P68371+Q9H4B7+P0DPH7+P68366+Q13509+Q71U36+P04350+Q3ZCM7+P07437+P68363+Q9BQE3+Q6PEY2+Q13885+Q9BVA1+Q9BUF5); test: Inhibition of tubulin (unknown origin) polymerization at 20 uM after 40 mins by fluorescence assay; format: protein-complex assay
In short: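 Polymerization was run with a fluorescence kit. Compound, in duplicate, was warmed 1 min at 37 °C before adding cold tubulin mix (2 mg/mL tubulin, 80 mM PIPES pH 6.9, 2.0 mM MgCl2, 0.5 mM EGTA, 1.0 mM GTP, 15% glycerol). Fluorescence was read at ex 360/em 450 nm every minute for 1 h at 37 °C and scored at 40 min against 0.1% DMSO vehicle.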

[5] = organism: Sus scrofa; test: Competitive binding affinity to porcine brain tubulin at 0.1 to 10 uM preincubated for 1 hr followed by colchicine addition measured after 1 hr by fluorescence assay
In short: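 Tubulin (4 μM) in 80 mM PIPES pH 6.9, 2 mM MgCl2 and 0.5 mM EGTA was preincubated 1 h at 37 °C with 0.1, 1, 5 or 10 μM test agent, with DMSO as control. Colchicine (10 μM) was then added for another 1 h at 37 °C. Tubulin-colchicine fluorescence was read at ex 340/em 435 nm and normalized to DMSO; at least three replicates, mean ± SD.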

IC50 [1] [µM] | IC50 [2] [µM] | IC50 [3] [µM] | inhibition [4] | Activity [5] | Compound
8.28 | 7.72 | 5.4 |  |  | COC(=O)c1ccc2c(c1)NC(=O)CN2C(=O)c1ccc(OC)cc1
39.4 | 45.3 | 9.1 |  |  | COC(=O)c1ccc2c(c1)NC(=O)CN2C(=O)Cc1cc(OC)c(OC)c(OC)c1
38.1 | 43.6 | 33.2 |  |  | COC(=O)c1ccc2c(c1)NC(=O)CN2Cc1ccc(OC)c(OC)c1
41.8 | 42.6 | 28 |  |  | COc1cc(CN2CC(=O)Nc3cc(C(=O)NC4CCCCC4)ccc32)cc(OC)c1OC
> 50 | > 50 | 40.6 |  |  | COc1cc(C(=O)N2CC(=O)Nc3cc(C(=O)NC4CCCCC4)ccc32)cc(OC)c1OC
26.4 | > 50 | 37.9 |  |  | COc1cc(C(=O)N2CC(=O)Nc3cc(C(=O)Nc4ccccc4)ccc32)cc(OC)c1OC

The remaining lines, values behind:

Compound | IC50 [1] [µM] | IC50 [2] [µM] | IC50 [3] [µM] | inhibition [4] | Activity [5]
COC(=O)c1ccc2c(c1)NC(=O)CN2C(=O)c1ccc(F)cc1 | 15.9 | 9.8 | 7.69 |  | 
CCCCNC(=O)c1ccc2c(c1)NC(=O)CN2C(=O)c1ccc(OC)c(OC)c1 | > 50 | > 50 | > 50 |  | 
COc1cccc2c1C(=O)c1c(O)c3c(c(O)c1C2=O)C[C@@](O)(C(=O)CO)C[C@@H]3O[C@H]1C[C@H](N)[C@H](O)[C@H](C)O1 [DOXORUBICIN] |  | 0.89 | 1.59 |  | 
COc1cc(C(=O)N2CC(=O)Nc3cc(C(=O)N4CCOCC4)ccc32)cc(OC)c1OC | > 50 | > 50 | 39.2 |  | 
COC(=O)c1ccc2c(c1)NC(=O)CN2C(=O)c1ccc(OC)c(OC)c1 | 1.42 | 3 | 1.32 | Active | 
COc1ccc(C(=O)N2CC(=O)Nc3cc(C(=O)Nc4ccccc4)ccc32)cc1OC | 24.9 | 42.9 | 34.4 |  | 
COC(=O)c1ccc2c(c1)NC(=O)CN2Cc1ccc(OC)cc1 | 16.4 | 43.2 | 12.5 |  | 
CC(=O)O[C@H]1C(=O)[C@@]2(C)[C@H]([C@H](OC(=O)c3ccccc3)[C@]3(O)C[C@H](OC(=O)[C@H](O)[C@@H](NC(=O)c4ccccc4)c4ccccc4)C(C)=C1C3(C)C)[C@]1(OC(C)=O)CO[C@@H]1C[C@@H]2O |  |  |  |  | inactive
CCCCNC(=O)c1ccc2c(c1)NC(=O)CN2C(=O)c1cc(OC)c(OC)c(OC)c1 | > 50 | > 50 | 43.1 |  | 
COc1ccc(C(=O)N2CC(=O)Nc3cc(C(=O)N4CCOCC4)ccc32)cc1OC | 34.9 | > 50 | 34.9 |  | 
CCCCNC(=O)c1ccc2c(c1)NC(=O)CN2Cc1cc(OC)c(OC)c(OC)c1 | 37.5 | 43 | 39.7 |  | 
COc1cc(CN2CC(=O)Nc3cc(C(=O)O)ccc32)cc(OC)c1OC | 32.2 | 35.9 | 39 |  | 
COC(=O)c1ccc2c(c1)NC(=O)CN2Cc1cc(OC)c(OC)c(OC)c1 | 2.76 | 3.42 | 2.69 | Active | 
COc1ccc(/C=C\c2cc(OC)c(OC)c(OC)c2)cc1O [COMBRETASTATIN A4] |  | 0.013 | 0.0038 |  | 
